Measured values published in ChEMBL document CHEMBL2062515, “Synthesis and evaluation of novel radioligands for positron emission tomography imaging of metabotropic glutamate receptor subtype 1 (mGluR1) in rodent brain” (J Med Chem, 2012).

Tests used:
[1] = system: Brain; assay: Biodistribution in mouse brain at 4.8 MBq/140 uL, iv after 15 mins by gamma counting; format: ADME, organism-based; conditions: in vivo, 0.25 h
In short: (§1)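 Mice received the radioligand in saline by tail vein (4.8 MBq/140 μL, 40 pmol). Four mice per time point were killed by cervical dislocation at 1, 5, 15, 30 and 60 min. Tissues were removed quickly and counted in an autogamma counter. Data are decay-corrected % injected dose per gram of wet tissue, mean ± SE, n = 4.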

[2] = system: Mus musculus; assay: Biodistribution in mouse small intestine at 4.8 MBq/140 uL, iv after 15 mins by gamma counting; format: ADME, organism-based; conditions: in vivo, 0.25 h
In short: (§2)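 [¹¹C]radioligand in saline (4.8 MBq/140 μL, 40 pmol) injected via tail vein; four mice per time point killed by cervical dislocation at 1, 5, 15, 30, 60 min. Tissues (small intestine including contents) removed, counted in autogamma counter, decay-corrected, expressed as % injected dose per gram wet tissue; mean SE, n = 4.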

[3] = system: Brain; assay: Biodistribution in mouse brain at 4.8 MBq/140 uL, iv after 5 mins by gamma counting; format: ADME, organism-based; conditions: in vivo; in short: as §1
[4] = system: Brain; assay: Biodistribution in mouse brain at 4.8 MBq/140 uL, iv after 60 mins by gamma counting; format: ADME, organism-based; conditions: in vivo, 1 h; in short: as §1
[5] = system: Liver; assay: Biodistribution in mouse liver at 4.8 MBq/140 uL, iv after 5 mins by gamma counting; format: ADME, organism-based; conditions: in vivo; in short: as §1
[6] = system: Mus musculus; assay: Biodistribution in mouse small intestine at 4.8 MBq/140 uL, iv after 1 min by gamma counting; format: ADME, organism-based; conditions: in vivo; in short: as §2
[7] = system: Lung; assay: Biodistribution in mouse lung at 4.8 MBq/140 uL, iv after 15 mins by gamma counting; format: ADME, organism-based; conditions: in vivo, 0.25 h; in short: as §1
[8] = system: Spleen; assay: Biodistribution in mouse spleen at 4.8 MBq/140 uL, iv after 15 mins by gamma counting; format: ADME, organism-based; conditions: in vivo, 0.25 h; in short: as §2
[9] = system: Striatum; assay: Drug uptake in Sprague-Dawley rat striatum at 16 MBq administered as bolus infusion after 45 mins by PET analysis; format: ADME, organism-based; conditions: in vivo, iv, 0.75 h
[10] = system: Blood; assay: Biodistribution in mouse blood at 4.8 MBq/140 uL, iv after 1 min by gamma counting; format: ADME, organism-based; conditions: in vivo; in short: as §1
[11] = system: Mus musculus; assay: Biodistribution in mouse testis at 4.8 MBq/140 uL, iv after 15 mins by gamma counting; format: ADME, organism-based; conditions: in vivo, 0.25 h; in short: as §2
[12] = system: Thalamus; assay: Drug uptake in Sprague-Dawley rat thalamus at 16 MBq administered as bolus infusion after 45 mins by PET analysis; format: ADME, organism-based; conditions: in vivo, iv, 0.75 h
[13] = system: Cerebellum; assay: Drug uptake in Sprague-Dawley rat cerebellum at 17 MBq administered as bolus infusion after 45 mins post injection by PET analysis relative to control in presence of N-[4-[6-(isopropylamino)pyrimidin-4-yl]-1,3-thiazol-2-yl]-4-methoxy-N-methylbenzamide; format: ADME, organism-based; conditions: in vivo, iv, 0.75 h
[14] = system: Muscle tissue; assay: Biodistribution in mouse muscle at 4.8 MBq/140 uL, iv after 30 mins by gamma counting; format: ADME, organism-based; conditions: in vivo, 0.5 h; in short: as §1
[15] = system: Lung; assay: Biodistribution in mouse lung at 4.8 MBq/140 uL, iv after 60 mins by gamma counting; format: ADME, organism-based; conditions: in vivo, 1 h; in short: as §1
[16] = system: Liver; assay: Biodistribution in mouse liver at 4.8 MBq/140 uL, iv after 1 min by gamma counting; format: ADME, organism-based; conditions: in vivo; in short: as §1
[17] = system: Brain; assay: Biodistribution in mouse brain at 4.8 MBq/140 uL, iv after 30 mins by gamma counting; format: ADME, organism-based; conditions: in vivo, 0.5 h; in short: as §1
[18] = system: Spleen; assay: Biodistribution in mouse spleen at 4.8 MBq/140 uL, iv after 5 mins by gamma counting; format: ADME, organism-based; conditions: in vivo; in short: as §2
[19] = Metabolic stability in Sprague-Dawley rat brain assessed as compound remaining after 90 mins; format: ADME, tissue-based; conditions: read-out: Stability
[20] = system: Muscle tissue; assay: Biodistribution in mouse muscle at 4.8 MBq/140 uL, iv after 60 mins by gamma counting; format: ADME, organism-based; conditions: in vivo, 1 h; in short: as §2
[21] = system: Cerebellum; assay: Drug uptake in Sprague-Dawley rat cerebellum at 16 MBq administered as bolus infusion after 45 mins post injection by PET analysis; format: ADME, organism-based; conditions: in vivo, iv, 0.75 h
[22] = system: Blood; assay: Biodistribution in mouse blood at 4.8 MBq/140 uL, iv after 30 mins by gamma counting; format: ADME, organism-based; conditions: in vivo, 0.5 h; in short: as §1
[23] = system: Mus musculus; assay: Biodistribution in mouse testis at 4.8 MBq/140 uL, iv after 60 mins by gamma counting; format: ADME, organism-based; conditions: in vivo, 1 h; in short: as §2
[24] = system: Cerebellum; assay: Drug uptake in Sprague-Dawley rat cerebellum at 17 MBq administered as bolus infusion by PET analysis in presence of JNJ16259685; format: ADME, organism-based; conditions: in vivo, iv
[25] = system: Kidney; assay: Biodistribution in mouse kidney at 4.8 MBq/140 uL, iv after 5 mins by gamma counting; format: ADME, organism-based; conditions: in vivo; in short: as §1
[26] = system: Heart; assay: Biodistribution in mouse heart at 4.8 MBq/140 uL, iv after 30 mins by gamma counting; format: ADME, organism-based; conditions: in vivo, 0.5 h; in short: as §1
[27] = system: Heart; assay: Biodistribution in mouse heart at 4.8 MBq/140 uL, iv after 5 mins by gamma counting; format: ADME, organism-based; conditions: in vivo; in short: as §1
[28] = system: Heart; assay: Biodistribution in mouse heart at 4.8 MBq/140 uL, iv after 1 min by gamma counting; format: ADME, organism-based; conditions: in vivo; in short: as §1
[29] = system: Brain; assay: Biodistribution in mouse brain at 4.8 MBq/140 uL, iv after 1 min by gamma counting; format: ADME, organism-based; conditions: in vivo; in short: as §1
[30] = system: Mus musculus; assay: Biodistribution in mouse testis at 4.8 MBq/140 uL, iv after 30 mins by gamma counting; format: ADME, organism-based; conditions: in vivo, 0.5 h; in short: as §2
[31] = system: Thalamus; assay: Drug uptake in Sprague-Dawley rat thalamus at 17 MBq administered as bolus infusion by PET analysis in presence of N-[4-[6-(isopropylamino)pyrimidin-4-yl]-1,3-thiazol-2-yl]-4-methoxy-N-methylbenzamide; format: ADME, organism-based; conditions: in vivo, iv
[32] = system: Kidney; assay: Biodistribution in mouse kidney at 4.8 MBq/140 uL, iv after 15 mins by gamma counting; format: ADME, organism-based; conditions: in vivo, 0.25 h; in short: as §1
[33] = system: Thalamus; assay: Drug uptake in Sprague-Dawley rat thalamus at 17 MBq administered as bolus infusion by PET analysis in presence of JNJ16259685; format: ADME, organism-based; conditions: in vivo, iv
[34] = system: Spleen; assay: Biodistribution in mouse spleen at 4.8 MBq/140 uL, iv after 60 mins by gamma counting; format: ADME, organism-based; conditions: in vivo, 1 h; in short: as §2
[35] = system: Mus musculus; assay: Biodistribution in mouse testis at 4.8 MBq/140 uL, iv after 1 min by gamma counting; format: ADME, organism-based; conditions: in vivo; in short: as §2
[36] = system: Cerebellum; assay: Drug uptake in Sprague-Dawley rat cerebellum at 16 MBq administered as bolus infusion after 90 mins by PET analysis; format: ADME, organism-based; conditions: in vivo, iv, 1.5 h
[37] = system: Spleen; assay: Biodistribution in mouse spleen at 4.8 MBq/140 uL, iv after 30 mins by gamma counting; format: ADME, organism-based; conditions: in vivo, 0.5 h; in short: as §2
[38] = Ratio of drug uptake in striatum to pons of Sprague-Dawley rat at 16 MBq administered as bolus infusion; conditions: in vivo, iv
[39] = system: Liver; assay: Biodistribution in mouse liver at 4.8 MBq/140 uL, iv after 60 mins by gamma counting; format: ADME, organism-based; conditions: in vivo, 1 h; in short: as §1
[40] = system: Thalamus; assay: Drug uptake in wild type mouse thalamus at 17 MBq, iv up to 60 mins by PET analysis; format: ADME, organism-based; conditions: in vivo, 1 h
[41] = system: Mus musculus; assay: Biodistribution in mouse small intestine at 4.8 MBq/140 uL, iv after 30 mins by gamma counting; format: ADME, organism-based; conditions: in vivo, 0.5 h; in short: as §2
[42] = system: Muscle tissue; assay: Biodistribution in mouse muscle at 4.8 MBq/140 uL, iv after 5 mins by gamma counting; format: ADME, organism-based; conditions: in vivo; in short: as §2
[43] = system: Striatum; assay: Drug uptake in Sprague-Dawley rat striatum at 17 MBq administered as bolus infusion by PET analysis in presence of JNJ16259685; format: ADME, organism-based; conditions: in vivo, iv
[44] = Ratio of drug uptake in thalamus to pons of Sprague-Dawley rat at 16 MBq administered as bolus infusion; conditions: in vivo, iv

Work on `CC(C)Nc1cc(-c2csc(N(C)C(=O)c3ccc(O[11CH3])cc3)n2)ncn1` yielded a Drug uptake [1] of 3.14 % ID/g, a Drug uptake [2] of 4.98 % ID/g and a Drug uptake [3] of 3.21 % ID/g. The Drug uptake [4] was 1.85 % ID/g, the Drug uptake [5] was 8.34 % ID/g and the Drug uptake [6] was 3.65 % ID/g. For the same compound, the Drug uptake [7] was 1.91 % ID/g, the Drug uptake [8] was 1.98 % ID/g and the Drug uptake [9] was “Active”. For the same compound, the Drug uptake [10] was 3.79 % ID/g, the Drug uptake [11] was 0.54 % ID/g and the Drug uptake [12] was “Active”. The Drug uptake [13] was “Active”, the Drug uptake [14] was 0.64 % ID/g and the Drug uptake [15] was 1.57 % ID/g. For the same compound, the Drug uptake [16] was 8.16 % ID/g, the Drug uptake [17] was 2.38 % ID/g and the Drug uptake [18] was 1.96 % ID/g. For the same compound, the remaining at 1.5 h [19] was greater than 80%, the Drug uptake [20] was 0.52 % ID/g and the Drug uptake [21] was “Active”. For the same compound, the Drug uptake [22] was 0.67 % ID/g, the Drug uptake [23] was 0.33 % ID/g and the Drug uptake [24] was “Not Active”. For the same compound, the Drug uptake [25] was 5.64 % ID/g, the Drug uptake [26] was 0.91 % ID/g and the Drug uptake [27] was 2.09 % ID/g. For the same compound, the Drug uptake [28] was 4.63 % ID/g, the Drug uptake [29] was 3.1 % ID/g and the Drug uptake [30] was 0.38 % ID/g. For the same compound, the Drug uptake [31] was “Not Active”, the Drug uptake [32] was 3.78 % ID/g and the Drug uptake [33] was “Not Active”. It also gave a Drug uptake [34] of 2.36 % ID/g, a Drug uptake [35] of 0.72 % ID/g and a Drug uptake [36] of 90%. It also gave a Drug uptake [37] of 2.14 % ID/g, a Ratio [38] of 4.32 and a Drug uptake [39] of 3.97 % ID/g. For the same compound, the Drug uptake [40] was “Active”, the Drug uptake [41] was 4.07 % ID/g and the Drug uptake [42] was 1.22 % ID/g. The Drug uptake [43] was “Not Active” and the Ratio [44] was 5.05.
